Converted amounts (≈) assume the structure as drawn. The source made the active and inactive calls. No cut-off for these calls is given here.
Columns and labels:
Candida albicans = assay: Antifungal activity against Candida albicans after 30 to 72 hrs by agar culture method; format: functional, organism-based
Procedure, shortened: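 Agar well assay on C. albicans: compounds at a range of concentrations in DMF were loaded into 6 mm wells. Plates were incubated at 30 °C for 30–72 h. Inhibition zones were read in mm against standard drugs.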

Streptococcus agalactiae [1] = assay: Antibacterial activity against multidrug-resistant Streptococcus agalactiae after 20 hrs by cylinder and well method; format: functional
Procedure, shortened: (§1)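 Agar diffusion assay: organisms grown overnight on 2% agar with 5% sheep blood under 10% CO2. Inocula were diluted in Ringer solution, treated in Todd–Hewitt medium and spread on agar plates. Drug spots were applied, with about 5 × 10^3 CFU/spot. Plates were held at 37 °C for 20 h. Inhibition zones were read in mm against standard drugs and vehicle.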

Pseudomonas aeruginosa [2] = assay: Antibacterial activity against multidrug-resistant Pseudomonas aeruginosa after 24 hrs by broth microdilution method; format: functional
Procedure, shortened: (§2)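 MIC was determined in Mueller–Hinton broth.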

Streptococcus pyogenes [3] = assay: Antibacterial activity against multidrug-resistant Streptococcus pyogenes after 20 hrs by cylinder and well method; format: functional; procedure, shortened: as §1
Streptococcus pyogenes [4] = assay: Antibacterial activity against multidrug-resistant Streptococcus pyogenes after 24 hrs by broth microdilution method; format: functional; procedure, shortened: as §2
Streptococcus pneumoniae [5] = assay: Antibacterial activity against multidrug-resistant Streptococcus pneumoniae after 20 hrs by cylinder and well method; format: functional; procedure, shortened: as §1
Streptococcus agalactiae [6] = assay: Antibacterial activity against multidrug-resistant Streptococcus agalactiae after 24 hrs by broth microdilution method; format: functional; procedure, shortened: as §2
Staphylococcus aureus [7] = assay: Antibacterial activity against multidrug-resistant Staphylococcus aureus after 24 hrs by broth microdilution method; format: functional; procedure, shortened: as §2
Escherichia coli [8] = assay: Antibacterial activity against multidrug-resistant Escherichia coli after 20 hrs by cylinder and well method; format: functional; procedure, shortened: as §1
[9] = system: Salmonella enterica subsp. enterica; assay: Antibacterial activity against multidrug-resistant Salmonella typhi after 24 hrs by broth microdilution method; format: functional, Salmonella enterica subsp. enterica serovar Typhi; procedure, shortened: as §2
[10] = system: Salmonella enterica subsp. enterica; assay: Antibacterial activity against multidrug-resistant Salmonella typhi after 20 hrs by cylinder and well method; format: functional, Salmonella enterica subsp. enterica serovar Typhi; procedure, shortened: as §1
Pseudomonas aeruginosa [11] = assay: Antibacterial activity against multidrug-resistant Pseudomonas aeruginosa after 20 hrs by cylinder and well method; format: functional; procedure, shortened: as §1
Staphylococcus aureus [12] = assay: Antibacterial activity against multidrug-resistant Staphylococcus aureus after 20 hrs by cylinder and well method; format: functional; procedure, shortened: as §1
Streptococcus pneumoniae [13] = assay: Antibacterial activity against multidrug-resistant Streptococcus pneumoniae after 24 hrs by broth microdilution method; format: functional; procedure, shortened: as §2
Escherichia coli [14] = assay: Antibacterial activity against multidrug-resistant Escherichia coli broth after 24 hrs by broth microdilution method; format: functional; procedure, shortened: as §2

SMILES | Activity (Candida albicans) | inhibition zone (IZ) (Streptococcus agalactiae [1]) [mm] | MIC (Pseudomonas aeruginosa [2]) [µg/mL] | inhibition zone (IZ) (Streptococcus pyogenes [3]) [mm] | MIC (Streptococcus pyogenes [4]) [µg/mL] | inhibition zone (IZ) (Streptococcus pneumoniae [5]) [mm] | MIC (Streptococcus agalactiae [6]) [µg/mL] | MIC (Staphylococcus aureus [7]) [µg/mL] | inhibition zone (IZ) (Escherichia coli [8]) [mm] | MIC [9] [µg/mL] | inhibition zone (IZ) [10] [mm] | inhibition zone (IZ) (Pseudomonas aeruginosa [11]) [mm] | inhibition zone (IZ) (Staphylococcus aureus [12]) [mm] | MIC (Streptococcus pneumoniae [13]) [µg/mL] | MIC (Escherichia coli [14]) [µg/mL]
O=C(Cn1c2ccccc2c2nc3ccccc3nc21)N1N=C(c2cc3ccccc3o2)CC1c1ccccc1 (stereo not drawn) | inactive | 8 | 15.5 (≈ 29.7 µM) | 12 | 28.5 (≈ 54.6 µM) | 20 | 28.5 (≈ 54.6 µM) | 2.5 (≈ 4.79 µM) | 14 | 17 (≈ 32.6 µM) | 8 | 11 | 16 | 2 (≈ 3.83 µM) | 8 (≈ 15.3 µM)
O=C(Cn1c2ccccc2c2nc3ccccc3nc21)N1N=C(c2cc3ccccc3o2)CC1c1ccc(Cl)cc1 (stereo not drawn) | inactive | 10 | 16.5 (≈ 29.7 µM) | 14 | 22 (≈ 39.6 µM) | 15 | 28 (≈ 50.4 µM) | 16.5 (≈ 29.7 µM) | 7 | 16 (≈ 28.8 µM) | 10 | 10 | 8 | 5.5 (≈ 9.89 µM) | 22.5 (≈ 40.5 µM)
O=C(Cn1c2ccccc2c2nc3ccccc3nc21)N1N=C(c2cc3ccccc3o2)CC1c1ccccc1Cl (stereo not drawn) | inactive | 10 | 17.5 (≈ 31.5 µM) | 12 | 25 (≈ 45 µM) | 14 | 30 (≈ 54 µM) | 10 (≈ 18 µM) | 8 | 15 (≈ 27 µM) | 9 | 9 | 11 | 7 (≈ 12.6 µM) | 21.5 (≈ 38.7 µM)
O=C(Cn1c2ccccc2c2nc3ccccc3nc21)N1N=C(c2cc3ccccc3o2)CC1c1ccco1 (stereo not drawn) | inactive | 10 | 21 (≈ 41.1 µM) | 8 | 30 (≈ 58.6 µM) | 14 | 26.5 (≈ 51.8 µM) | 10.5 (≈ 20.5 µM) | 10 | 16.5 (≈ 32.3 µM) | 9 | 8 | 10 | 5.6 (≈ 10.9 µM) | 15 (≈ 29.3 µM)
C[C@@H]1CN(c2c(F)c(N)c3c(=O)c(C(=O)O)cn(C4CC4)c3c2F)C[C@H](C)N1 [SPARFLOXACIN] |  | 38 | 4.6 (≈ 11.7 µM) | 38 | 15 (≈ 38.2 µM) | 34 | 12 (≈ 30.6 µM) | 0.25 (≈ 0.637 µM) | 30 | 0.5 (≈ 1.27 µM) | 34 | 33 | 36 | 0.04 (≈ 0.102 µM) | 0.26 (≈ 0.663 µM)
COc1ccc(C2CC(c3cc4ccccc4o3)=NN2C(=O)Cn2c3ccccc3c3nc4ccccc4nc32)cc1 (stereo not drawn) | inactive | 14 | 12.5 (≈ 22.7 µM) | 14 | 23.5 (≈ 42.6 µM) | 16 | 19 (≈ 34.4 µM) | 8 (≈ 14.5 µM) | 17 | 12 (≈ 21.8 µM) | 11 | 13 | 12 | 4.5 (≈ 8.16 µM) | 5 (≈ 9.06 µM)
O=C(Cn1c2ccccc2c2nc3ccccc3nc21)N1N=C(c2cc3ccccc3o2)CC1c1cccc([N+](=O)[O-])c1 (stereo not drawn) | inactive | 12 | 5.5 (≈ 9.71 µM) | 12 | 28 (≈ 49.4 µM) | 14 | 26 (≈ 45.9 µM) | 12.5 (≈ 22.1 µM) | 13 | 13 (≈ 22.9 µM) | 10 | 16 | 9 | 8 (≈ 14.1 µM) | 10.5 (≈ 18.5 µM)
CN(C)c1ccc(C2CC(c3cc4ccccc4o3)=NN2C(=O)Cn2c3ccccc3c3nc4ccccc4nc32)cc1 (stereo not drawn) | inactive | 7 | 14 (≈ 24.8 µM) | 9 | 25.5 (≈ 45.2 µM) | 13 | 36.5 (≈ 64.6 µM) | 7 (≈ 12.4 µM) | 10 | 9.5 (≈ 16.8 µM) | 10 | 11 | 14 | 9 (≈ 15.9 µM) | 13.5 (≈ 23.9 µM)
O=C(Cn1c2ccccc2c2nc3ccccc3nc21)N1N=C(c2cc3ccccc3o2)CC1c1ccccc1O (stereo not drawn) | inactive | 11 | 3.5 (≈ 6.51 µM) | 10 | 26 (≈ 48.4 µM) | 12 | 22 (≈ 40.9 µM) | 6 (≈ 11.2 µM) | 18 | 8.5 (≈ 15.8 µM) | 13 | 15 | 13 | 9.5 (≈ 17.7 µM) | 1 (≈ 1.86 µM)
CCn1cc(C(=O)O)c(=O)c2cc(F)c(N3CCNCC3)cc21 [NORFLOXACIN] |  | 32 | 1.8 (≈ 5.64 µM) | 30 | 2.6 (≈ 8.14 µM) | 22 | 22 (≈ 68.9 µM) | 1.5 (≈ 4.7 µM) | 20 | 20.2 (≈ 63.3 µM) | 24 | 28 | 28 | 0.12 (≈ 0.376 µM) | 1.3 (≈ 4.07 µM)

Reference: ChEMBL document CHEMBL1153606, “Microwave assisted synthesis of new indophenazine 1,3,5-trisubstruted pyrazoline derivatives of benzofuran and their antimicrobial activity” (2009)
